According to ChEMBL document CHEMBL1148412, “Discovery of a new class of anilinoquinazoline inhibitors with high affinity and specificity for the tyrosine kinase domain of c-Src” (J Med Chem, 2004):
Values after ≈ are worked out from the molar mass of the structure shown.

Legend:
[1] = test system: A549; test: In vitro inhibitory concentration against proliferation of A459 cell line.; conditions: Homo sapiens
[2] = target: Proto-oncogene tyrosine-protein kinase Src (Homo sapiens, UniProt P12931); test: In vitro inhibitory concentration against src-tyrosine kinase
Proto-oncogene tyrosine-protein kinase Src, sequence (P12931 2-536 limits assumed): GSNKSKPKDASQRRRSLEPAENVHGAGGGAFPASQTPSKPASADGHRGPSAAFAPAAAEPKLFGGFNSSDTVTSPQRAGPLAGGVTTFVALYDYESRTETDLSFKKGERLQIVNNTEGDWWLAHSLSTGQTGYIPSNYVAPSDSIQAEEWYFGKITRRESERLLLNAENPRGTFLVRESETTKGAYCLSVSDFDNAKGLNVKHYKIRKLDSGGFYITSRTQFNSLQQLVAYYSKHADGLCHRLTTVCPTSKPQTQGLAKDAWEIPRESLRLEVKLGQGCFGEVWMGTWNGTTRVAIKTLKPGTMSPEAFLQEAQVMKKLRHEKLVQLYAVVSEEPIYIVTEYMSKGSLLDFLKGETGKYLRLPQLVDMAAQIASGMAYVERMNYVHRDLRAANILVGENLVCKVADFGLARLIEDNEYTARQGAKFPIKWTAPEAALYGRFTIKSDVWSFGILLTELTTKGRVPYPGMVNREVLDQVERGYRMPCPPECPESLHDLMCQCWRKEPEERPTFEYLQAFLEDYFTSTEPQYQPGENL

[3] = target: Vascular endothelial growth factor receptor 2 (Homo sapiens, UniProt P35968); test: In vitro inhibitory concentration against VEGF receptor 2.
Vascular endothelial growth factor receptor 2, sequence (P35968 whole entry): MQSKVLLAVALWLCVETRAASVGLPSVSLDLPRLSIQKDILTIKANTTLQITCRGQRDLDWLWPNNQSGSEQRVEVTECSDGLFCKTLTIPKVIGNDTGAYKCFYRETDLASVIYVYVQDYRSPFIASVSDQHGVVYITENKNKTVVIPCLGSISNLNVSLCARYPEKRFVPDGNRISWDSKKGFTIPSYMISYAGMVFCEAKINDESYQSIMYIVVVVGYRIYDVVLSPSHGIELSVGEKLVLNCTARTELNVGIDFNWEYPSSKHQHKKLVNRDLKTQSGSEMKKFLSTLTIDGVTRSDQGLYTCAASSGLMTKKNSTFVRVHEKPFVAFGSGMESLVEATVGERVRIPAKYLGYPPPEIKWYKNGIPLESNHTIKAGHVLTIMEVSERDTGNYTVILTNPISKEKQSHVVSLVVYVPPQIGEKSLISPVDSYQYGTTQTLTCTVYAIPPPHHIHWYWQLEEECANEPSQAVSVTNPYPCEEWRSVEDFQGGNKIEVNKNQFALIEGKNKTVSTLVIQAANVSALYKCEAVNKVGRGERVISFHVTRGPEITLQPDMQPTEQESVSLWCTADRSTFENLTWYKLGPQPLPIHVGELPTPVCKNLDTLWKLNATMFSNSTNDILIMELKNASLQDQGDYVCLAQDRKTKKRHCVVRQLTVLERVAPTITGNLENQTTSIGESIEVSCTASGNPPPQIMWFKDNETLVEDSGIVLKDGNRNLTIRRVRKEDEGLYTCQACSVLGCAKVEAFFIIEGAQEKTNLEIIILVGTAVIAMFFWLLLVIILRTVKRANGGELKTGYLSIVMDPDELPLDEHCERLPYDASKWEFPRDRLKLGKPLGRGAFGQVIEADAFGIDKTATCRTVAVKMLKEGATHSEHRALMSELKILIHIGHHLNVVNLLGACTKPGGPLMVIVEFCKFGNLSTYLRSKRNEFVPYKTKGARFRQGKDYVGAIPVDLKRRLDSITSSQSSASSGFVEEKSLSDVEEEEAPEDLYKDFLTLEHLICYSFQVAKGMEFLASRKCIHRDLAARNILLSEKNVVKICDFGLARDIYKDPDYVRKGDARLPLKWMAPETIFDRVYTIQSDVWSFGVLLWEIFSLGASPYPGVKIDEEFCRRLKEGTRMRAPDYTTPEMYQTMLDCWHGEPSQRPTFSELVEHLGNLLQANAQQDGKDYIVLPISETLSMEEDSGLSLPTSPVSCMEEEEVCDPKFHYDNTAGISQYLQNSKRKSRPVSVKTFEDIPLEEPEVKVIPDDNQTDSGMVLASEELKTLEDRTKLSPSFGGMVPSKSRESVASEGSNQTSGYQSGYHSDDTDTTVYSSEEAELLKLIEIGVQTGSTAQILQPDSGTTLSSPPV
Outline: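 KDR kinase selectivity assay, using a previously reported method. IC50 is the mean of at least three independent dose-response curves.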

[4] = C24h in rat p.o. at 20 mg/kg concentration; format: ADME, organism-based; design: dose 20 mg/kg, route oral; conditions: in vivo, po, read-out: C24h
Outline: (§1)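 Single-dose rat pharmacokinetics: intravenous 2 mg/kg in 25% (w/v) hydroxypropyl-β-cyclodextrin/Sorenson's phosphate buffer (pH 5.5), or oral 20 mg/kg. Oral parameters are Cmax, AUC0-∞ and 24 h blood level. Intravenous parameters are clearance, terminal half-life and Vdss. Bioavailability (F) is derived from the oral and intravenous arms.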

[5] = Half life in rat i.v. at 2 mg/kg concentration; format: ADME, organism-based; design: dose 2 mg/kg, route intravenous; conditions: in vivo, iv; outline: as §1
[6] = target: Fibroblast growth factor receptor 1 (Homo sapiens, UniProt P11362); test: In vitro inhibition of Fibroblast growth factor receptor (FTK)
Fibroblast growth factor receptor 1, sequence (P11362 whole entry): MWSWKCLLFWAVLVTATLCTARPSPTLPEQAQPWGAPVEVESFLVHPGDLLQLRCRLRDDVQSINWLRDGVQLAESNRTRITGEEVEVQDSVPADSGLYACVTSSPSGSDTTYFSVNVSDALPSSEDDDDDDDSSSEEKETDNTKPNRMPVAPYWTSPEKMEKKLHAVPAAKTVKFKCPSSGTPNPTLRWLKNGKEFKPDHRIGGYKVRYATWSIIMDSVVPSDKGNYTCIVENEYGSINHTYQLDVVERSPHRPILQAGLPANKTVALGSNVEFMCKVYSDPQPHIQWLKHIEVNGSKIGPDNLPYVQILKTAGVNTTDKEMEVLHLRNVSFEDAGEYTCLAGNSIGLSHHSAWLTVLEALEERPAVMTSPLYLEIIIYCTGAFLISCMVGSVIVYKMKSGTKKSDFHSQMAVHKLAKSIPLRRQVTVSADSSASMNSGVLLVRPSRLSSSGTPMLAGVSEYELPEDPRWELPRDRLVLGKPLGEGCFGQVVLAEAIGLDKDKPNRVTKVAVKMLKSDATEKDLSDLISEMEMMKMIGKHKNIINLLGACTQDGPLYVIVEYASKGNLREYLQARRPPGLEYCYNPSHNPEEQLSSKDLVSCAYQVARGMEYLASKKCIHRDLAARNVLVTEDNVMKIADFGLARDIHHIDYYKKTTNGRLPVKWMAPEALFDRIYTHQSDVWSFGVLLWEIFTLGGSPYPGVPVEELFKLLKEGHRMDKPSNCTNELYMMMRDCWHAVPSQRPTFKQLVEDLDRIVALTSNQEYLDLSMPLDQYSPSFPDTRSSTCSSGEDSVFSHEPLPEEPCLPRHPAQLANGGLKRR

[7] = AUC in rat p.o. at 20 mg/kg concentration; format: ADME, organism-based; design: dose 20 mg/kg, route oral; conditions: plasma, po; outline: as §1
[8] = Cmax in rat p.o. at 20 mg/kg concentration; format: ADME, organism-based; design: dose 20 mg/kg, route oral; conditions: in vivo, po; outline: as §1
[9] = Vdss in rat i.v. at 2 mg/kg concentration; format: ADME, organism-based; design: dose 2 mg/kg, route intravenous; conditions: in vivo, iv, read-out: Vdss; outline: as §1
[10] = target: Vascular endothelial growth factor receptor 1 (Homo sapiens, UniProt P17948); test: Inhibition of Vascular endothelial growth factor receptor 1
Vascular endothelial growth factor receptor 1, sequence (P17948 whole entry): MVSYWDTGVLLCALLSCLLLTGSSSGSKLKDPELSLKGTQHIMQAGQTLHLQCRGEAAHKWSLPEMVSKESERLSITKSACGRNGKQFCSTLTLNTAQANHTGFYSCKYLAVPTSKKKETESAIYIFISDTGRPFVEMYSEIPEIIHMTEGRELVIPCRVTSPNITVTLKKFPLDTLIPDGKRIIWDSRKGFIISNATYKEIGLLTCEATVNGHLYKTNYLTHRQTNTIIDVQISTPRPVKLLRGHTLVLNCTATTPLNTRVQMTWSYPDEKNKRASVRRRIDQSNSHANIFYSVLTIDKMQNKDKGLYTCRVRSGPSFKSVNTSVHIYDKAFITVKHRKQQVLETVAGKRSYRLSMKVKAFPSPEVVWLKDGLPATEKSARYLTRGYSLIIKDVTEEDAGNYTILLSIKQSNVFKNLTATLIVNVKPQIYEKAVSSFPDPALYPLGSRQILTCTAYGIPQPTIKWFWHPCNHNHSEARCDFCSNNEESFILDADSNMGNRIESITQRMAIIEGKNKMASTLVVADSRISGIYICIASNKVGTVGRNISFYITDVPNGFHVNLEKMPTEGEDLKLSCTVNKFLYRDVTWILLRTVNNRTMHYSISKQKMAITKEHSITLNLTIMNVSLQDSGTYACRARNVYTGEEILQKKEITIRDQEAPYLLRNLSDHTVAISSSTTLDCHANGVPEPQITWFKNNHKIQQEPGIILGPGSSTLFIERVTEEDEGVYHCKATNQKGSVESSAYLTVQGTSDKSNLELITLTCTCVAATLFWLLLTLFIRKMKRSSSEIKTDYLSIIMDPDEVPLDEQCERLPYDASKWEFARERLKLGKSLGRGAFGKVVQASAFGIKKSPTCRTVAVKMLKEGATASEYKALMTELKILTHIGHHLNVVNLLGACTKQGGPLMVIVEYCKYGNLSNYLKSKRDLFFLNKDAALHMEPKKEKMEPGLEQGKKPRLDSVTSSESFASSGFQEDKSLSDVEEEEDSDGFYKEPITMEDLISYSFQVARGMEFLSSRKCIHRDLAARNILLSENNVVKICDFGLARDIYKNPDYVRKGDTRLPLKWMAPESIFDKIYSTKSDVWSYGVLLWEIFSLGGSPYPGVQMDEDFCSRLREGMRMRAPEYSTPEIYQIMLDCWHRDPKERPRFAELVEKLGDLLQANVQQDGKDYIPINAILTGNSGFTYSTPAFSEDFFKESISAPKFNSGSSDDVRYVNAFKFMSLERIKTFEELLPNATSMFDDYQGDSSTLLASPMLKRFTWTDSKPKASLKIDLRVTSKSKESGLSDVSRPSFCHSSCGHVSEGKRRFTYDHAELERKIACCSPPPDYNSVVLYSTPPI

[11] = pKa was determined; format: physicochemical
[12] = Solubility was determined; format: physicochemical
[13] = target: Angiopoietin-1 receptor (Homo sapiens, UniProt Q02763); test: Inhibition of Tyrosine protein kinase receptor TIE-2
[14] = Bioavailability in rat (dose 20 mg/kg p.o.); conditions: in vivo, po
[15] = species on record: Rattus norvegicus; test: Percentage in free rat serum was determined; format: ADME, organism-based
[16] = Cl in rat i.v. at 2 mg/kg concentration; format: ADME, organism-based; design: dose 2 mg/kg, route intravenous; conditions: in vivo, iv; outline: as §1
[17] = Total body clearance in rat i.v. at 2 mg/kg concentration; format: ADME, organism-based; design: dose 2 mg/kg, route intravenous; conditions: in vivo, iv; outline: as §1

Row | IC50 [1] | IC50 [2] | IC50 [3] | Structure (SMILES) | also measured
1 | 450 nM | 28 nM | 8160 nM | COc1cc2c(Nc3c(F)ccc4c3OCO4)ncnc2cc1OCCCN1CCOCC1 | 
2 | 210 nM | 14 nM | 4960 nM | COc1cc2c(Nc3cccc4c3OCO4)ncnc2cc1OCCCN1CCOCC1 | 
3 | 980 nM | 20 nM | 2320 nM | COc1cc2c(Nc3cccc4c(Cl)c[nH]c34)ncnc2cc1OCCCN1CCOCC1 | 
4 |  | 433 nM |  | COc1cc2c(Nc3cccc4c3OCC4)ncnc2cc1OCCCN1CCOCC1 | 
5 | 130 nM | < 4 nM | 2170 nM | COc1cc2c(Nc3c(Cl)ccc4c3OCO4)ncnc2cc1OCCCN1CCCCC1 | concentration at 24 h [4]: 80 nM; half-life [5]: 5.8 h; IC50 [6]: > 100000 nM; AUC [7]: 7900 ng·h/mL; Cmax [8]: 2960 nM; Vd [9]: 14.4 L/kg; IC50 [10]: > 100000 nM; pKa [11]: 9.7; solubility ([12]; read-out: S): > 2000 µM; IC50 [13]: 11300 nM; bioavailability [14]: 86%; Activity [15]: 13.7%; clearance [16]: 36 mL/min/kg
6 | 310 nM | 10 nM | 1180 nM | COc1ccc(Cl)c(Nc2ncnc3cc(OCCCN4CCOCC4)c(OC)cc23)c1 | 
7 |  | 760 nM |  | COc1cc2c(Nc3ccc4c(c3)OCO4)ncnc2cc1OCCCN1CCOCC1 | 
8 | 230 nM | 10 nM | 77000 nM | COc1cc2c(Nc3c(Cl)ccc4c3OCO4)ncnc2cc1OCc1ccnc(C#N)c1 | pKa [11]: 4.9; solubility [12]: 10 µM (≈ 4.62 µg/mL); Activity [15]: 1.6%
9 | 140 nM | < 4 nM | 42600 nM | COc1cc2c(Nc3c(Br)ccc4c3OCO4)ncnc2cc1OCCCN1CCOCC1 | 
10 | 260 nM |  | 15600 nM | COc1cc2c(Nc3c(Cl)ccc4c3OCO4)ncnc2cc1OCC1CCN(C)CC1 | concentration at 24 h [4]: 60 nM; half-life [5]: 5.7 h; IC50 [6]: > 100000 nM; AUC [7]: 2500 ng·h/mL; Cmax [8]: 910 nM; Vd [9]: 17 L/kg; IC50 [10]: > 100000 nM; pKa [11]: 9.4; solubility ([12]; read-out: S): > 3300 µM; bioavailability [14]: 37%; clearance [17]: 49 mL/min/kg; Activity [15]: 9.8%
11 |  | 963 nM |  | CCOc1ccc(Cl)c(Nc2ncnc3cc(OCCCN4CCOCC4)c(OC)cc23)c1 | 
12 | 260 nM | 10 nM | 1380 nM | COc1cc2c(Nc3c(Cl)ccc4ccoc34)ncnc2cc1OCCCN1CCOCC1 | 
13 |  | 260 nM |  | COc1cc2c(Nc3cccc4cc[nH]c34)ncnc2cc1OCCCN1CCOCC1 | 
14 |  | 30 nM | 410 nM | COc1cc2c(Nc3cccc4ccoc34)ncnc2cc1OCCCN1CCOCC1 | 
15 | 180 nM | < 4 nM | 17000 nM | COc1cc2c(Nc3c(Cl)ccc4c3OCO4)ncnc2cc1OCCCN1CCOCC1 | IC50 [6]: > 100000 nM; IC50 [10]: > 100000 nM; pKa [11]: 7.2; solubility ([12]; read-out: S): 71 µM (≈ 33.6 µg/mL); IC50 [13]: 17100 nM; Activity [15]: 10.5%
16 | 1050 nM | 37 nM | 1110 nM | COc1cccc(Nc2ncnc3cc(OCCCN4CCOCC4)c(OC)cc23)c1 | 
17 |  | 370 nM |  | COc1cc2c(Nc3cccc4c3OCCO4)ncnc2cc1OCCCN1CCOCC1 | 
18 | 230 nM | 10 nM | 1230 nM | COc1cc2c(Nc3c(Cl)ccc4occc34)ncnc2cc1OCCCN1CCOCC1 | 
19 |  | 40 nM | 420 nM | COc1cc2c(Nc3cccc4c3ccn4C)ncnc2cc1OCCCN1CCOCC1 | 
20 |  | 477 nM |  | COc1ccc(Nc2ncnc3cc(OCCCN4CCOCC4)c(OC)cc23)cc1 | 
21 |  | < 4 nM | 100 nM | COc1cc2c(Nc3cccc4c(Cl)coc34)ncnc2cc1OCCCN1CCOCC1 | 
22 | 1200 nM | 50 nM | 73800 nM | COc1cc2ncnc(Nc3c(Cl)ccc4c3OCO4)c2cc1OCCCN1CCOCC1 | 
23 |  | 253 nM |  | COc1cccc(Nc2ncnc3cc(OC)c(OC)cc23)c1 | 
24 |  | 560 nM |  | COc1ccccc1Nc1ncnc2cc(OCCCN3CCOCC3)c(OC)cc12 | 
25 |  | 270 nM |  | COc1cc2c(Nc3cccc4c3OC(F)(F)O4)ncnc2cc1OCCCN1CCOCC1 | 
26 |  | 177 nM |  | COc1cc2c(Nc3cccc4[nH]ccc34)ncnc2cc1OCCCN1CCOCC1 | 
27 | 670 nM | 10 nM | 91300 nM | Clc1ccc2c(c1Nc1ncnc3cc(OCCCN4CCOCC4)ccc13)OCO2 | 
28 |  | 16 nM | 250 nM | COc1cc2c(Nc3cccc4occc34)ncnc2cc1OCCCN1CCOCC1 | 
